Assay results as given in ChEMBL document CHEMBL4033781 (J Med Chem, 2018).
Calls of active or inactive are those of the source. The calls are words filed in the database; no cut-off is given here.

Assays:
[1] = target: N+/K+ ATPase alpha-4/beta-1 (Rattus norvegicus, UniProt Q64541); test: Inhibition of recombinant rat Na+/K+-ATPase alpha4/beta1 expressed in baculovirus infected insect Sf9 cell membranes using [gamma-32P]ATP as substrate preincubated for 10 mins followed by substrate addition measured after 30 mins in presence of Na+, K+ and Mg2+ by liquid scintillation counting
N+/K+ ATPase alpha-4/beta-1, sequence (Q64541 whole entry, other chains not shown, canonical isoform): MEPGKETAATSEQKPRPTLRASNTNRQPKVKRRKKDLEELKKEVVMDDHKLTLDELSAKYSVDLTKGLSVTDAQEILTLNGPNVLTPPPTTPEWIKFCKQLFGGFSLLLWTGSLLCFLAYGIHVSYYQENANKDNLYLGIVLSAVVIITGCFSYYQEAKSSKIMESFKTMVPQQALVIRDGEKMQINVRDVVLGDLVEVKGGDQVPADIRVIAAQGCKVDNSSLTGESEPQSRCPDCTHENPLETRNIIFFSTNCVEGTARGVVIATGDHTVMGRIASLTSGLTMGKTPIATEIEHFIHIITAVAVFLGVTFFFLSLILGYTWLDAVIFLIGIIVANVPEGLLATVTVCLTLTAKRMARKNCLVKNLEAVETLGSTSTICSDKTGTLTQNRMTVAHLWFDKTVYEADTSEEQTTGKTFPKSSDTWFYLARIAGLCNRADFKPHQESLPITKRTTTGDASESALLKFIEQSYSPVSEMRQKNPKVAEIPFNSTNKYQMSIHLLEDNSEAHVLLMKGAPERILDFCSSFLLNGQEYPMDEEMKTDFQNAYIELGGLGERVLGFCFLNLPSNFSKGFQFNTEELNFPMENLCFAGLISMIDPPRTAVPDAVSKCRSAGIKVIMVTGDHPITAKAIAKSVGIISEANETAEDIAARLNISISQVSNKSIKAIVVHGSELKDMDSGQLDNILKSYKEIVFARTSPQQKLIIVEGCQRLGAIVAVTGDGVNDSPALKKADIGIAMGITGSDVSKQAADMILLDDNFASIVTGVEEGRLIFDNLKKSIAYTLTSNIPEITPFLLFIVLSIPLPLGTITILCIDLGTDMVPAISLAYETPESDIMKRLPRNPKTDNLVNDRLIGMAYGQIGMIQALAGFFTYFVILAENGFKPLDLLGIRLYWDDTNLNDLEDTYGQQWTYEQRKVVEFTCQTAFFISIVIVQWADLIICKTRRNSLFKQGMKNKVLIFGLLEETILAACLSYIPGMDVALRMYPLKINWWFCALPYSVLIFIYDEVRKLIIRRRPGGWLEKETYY
Procedure, shortened: (§1)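 Rat α/β1 isoforms were expressed in baculovirus-infected Sf9 cells (72 h, 27 °C), washed in 10 mM imidazole-HCl pH 7.5 with 1 mM EGTA, and homogenised. Homogenates were assayed in 120 mM NaCl, 30 mM KCl, 3 mM MgCl₂, 0.2 mM EGTA and 30 mM Tris-HCl pH 7.4. Reactions were started with 2 mM γ[³²P]-ATP (final) and run 30 min at 37 °C. Released ³²Pi was extracted as phosphomolybdate into isobutanol and scintillation counted. IC50 came from single-site dose–response fits.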

[2] = target: Na+/K+ ATPase alpha-3/beta-1 (Rattus norvegicus, UniProt P06687+P07340); test: Inhibition of recombinant rat Na+/K+-ATPase alpha3/beta1 expressed in baculovirus infected insect Sf9 cell membranes using [gamma-32P]ATP as substrate preincubated for 20 mins followed by substrate addition measured after 30 mins by liquid scintillation counting; procedure, shortened: as §1
[3] = target: Sodium/potassium-transporting ATPase subunit alpha-4 (Rattus norvegicus) (UniProt Q64541); test: Inhibition of Na+/K+-ATPase alpha4 in Long Evans rat cauda epididymis sperm assessed as reduction in sperm straight line velocity at 10^-12 to 10^-4 M after 1 hr by SYTO staining based microscopic method
Sodium/potassium-transporting ATPase subunit alpha-4 (Rattus norvegicus), sequence (Q64541 whole entry): as the sequence (Q64541 whole entry, other chains not shown, canonical isoform) above

[4] = target: Na+/K+ ATPase alpha-2/beta-1 (Rattus norvegicus, UniProt P06686+P07340); test: Inhibition of recombinant rat Na+/K+-ATPase alpha2/beta1 expressed in baculovirus infected insect Sf9 cell membranes using [gamma-32P]ATP as substrate preincubated for 20 mins followed by substrate addition measured after 30 mins by liquid scintillation counting; procedure, shortened: as §1
[5] = target: Sodium/potassium-transporting ATPase subunit alpha-4 (Rattus norvegicus) (UniProt Q64541); test: Inhibition of Na+/K+-ATPase alpha4 in Long Evans rat cauda epididymis sperm assessed as reduction in sperm beat cross frequency at 10^-12 to 10^-4 M after 1 hr by SYTO staining based microscopic method
[6] = target: Sodium/potassium-transporting ATPase subunit alpha-4 (Rattus norvegicus) (UniProt Q64541); test: Inhibition of Na+/K+-ATPase alpha4 in Long Evans rat cauda epididymis sperm assessed as reduction in total sperm motility at 10^-12 to 10^-4 M after 1 hr by SYTO staining based microscopic method
[7] = target: Sodium/potassium-transporting ATPase subunit alpha-4 (Rattus norvegicus) (UniProt Q64541); test: Inhibition of Na+/K+-ATPase alpha4 in Long Evans rat cauda epididymis sperm assessed as reduction in sperm average path linearity at 10^-12 to 10^-4 M after 1 hr by SYTO staining based microscopic method
[8] = target: Sodium/potassium-transporting ATPase subunit alpha-4 (Rattus norvegicus) (UniProt Q64541); test: Inhibition of Na+/K+-ATPase alpha4 in Long Evans rat cauda epididymis sperm assessed as reduction in sperm average path velocity at 10^-12 to 10^-4 M after 1 hr by SYTO staining based microscopic method
[9] = target: Sodium/potassium-transporting ATPase subunit alpha-4 (Rattus norvegicus) (UniProt Q64541); test: Inhibition of Na+/K+-ATPase alpha4 in Long Evans rat cauda epididymis sperm assessed as reduction in sperm progressive motility at 10^-12 to 10^-4 M after 1 hr by SYTO staining based microscopic method
MCF7 = test: Antiproliferative activity against human MCF7 cells up to 100 uM after 72 hrs by AlamarBlue assay; assay type: cell-based; settings: mcf7, 72 h
[10] = target: Na+/K+ ATPase alpha-1/beta-1 (Rattus norvegicus, UniProt P06685+P07340); test: Inhibition of recombinant rat Na+/K+-ATPase alpha1/beta1 expressed in baculovirus infected insect Sf9 cell membranes using [gamma-32P]ATP as substrate preincubated for 20 mins followed by substrate addition measured after 30 mins by liquid scintillation counting
Procedure, shortened: as §1, with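 “counted. Activity was taken as the 1 mM ouabain-sensitive fraction.” for “counted.”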

[11] = target: Sodium/potassium-transporting ATPase subunit alpha-4 (Rattus norvegicus) (UniProt Q64541); test: Inhibition of Na+/K+-ATPase alpha4 in Long Evans rat cauda epididymis sperm assessed as reduction in sperm curvilinear velocity at 10^-12 to 10^-4 M after 1 hr by SYTO staining based microscopic method
[12] = target: T1, Voltage-gated inwardly rectifying potassium channel KCNH2 (Homo sapiens, UniProt Q12809); test: Displacement of Tracer Red from human ERG expressed in cell membranes up to 60 uM by fluorescence polarization assay
T1 sequence (Q12809 whole entry): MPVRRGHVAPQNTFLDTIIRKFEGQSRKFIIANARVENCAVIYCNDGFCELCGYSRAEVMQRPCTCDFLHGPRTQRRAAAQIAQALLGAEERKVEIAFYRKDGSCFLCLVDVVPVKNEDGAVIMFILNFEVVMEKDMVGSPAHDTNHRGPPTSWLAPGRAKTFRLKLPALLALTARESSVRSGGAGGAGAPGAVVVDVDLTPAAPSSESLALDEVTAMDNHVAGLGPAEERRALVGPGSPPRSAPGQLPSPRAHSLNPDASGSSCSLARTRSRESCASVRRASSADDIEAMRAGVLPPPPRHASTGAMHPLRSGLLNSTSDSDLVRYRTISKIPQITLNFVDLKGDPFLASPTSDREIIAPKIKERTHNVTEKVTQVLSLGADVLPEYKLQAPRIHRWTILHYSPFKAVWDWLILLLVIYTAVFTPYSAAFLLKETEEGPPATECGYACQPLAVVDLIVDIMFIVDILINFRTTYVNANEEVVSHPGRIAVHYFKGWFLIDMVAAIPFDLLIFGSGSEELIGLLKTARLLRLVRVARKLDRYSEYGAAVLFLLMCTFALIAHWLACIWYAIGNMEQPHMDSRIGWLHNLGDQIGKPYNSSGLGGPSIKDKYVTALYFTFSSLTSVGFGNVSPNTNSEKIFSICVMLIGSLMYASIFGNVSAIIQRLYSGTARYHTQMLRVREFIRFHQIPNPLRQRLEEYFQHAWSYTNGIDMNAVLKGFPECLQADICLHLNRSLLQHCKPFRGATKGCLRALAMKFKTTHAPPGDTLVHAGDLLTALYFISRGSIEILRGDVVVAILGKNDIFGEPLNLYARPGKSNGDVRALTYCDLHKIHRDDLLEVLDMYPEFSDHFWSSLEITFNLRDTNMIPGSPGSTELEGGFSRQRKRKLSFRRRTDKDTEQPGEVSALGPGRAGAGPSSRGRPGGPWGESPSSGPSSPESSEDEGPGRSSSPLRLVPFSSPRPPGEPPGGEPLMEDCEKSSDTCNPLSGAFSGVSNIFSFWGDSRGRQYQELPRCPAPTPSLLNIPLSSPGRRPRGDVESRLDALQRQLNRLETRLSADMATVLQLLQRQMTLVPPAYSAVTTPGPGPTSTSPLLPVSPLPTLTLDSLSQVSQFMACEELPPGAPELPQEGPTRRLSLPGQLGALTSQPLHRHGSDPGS
Procedure, shortened: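 Competitive fluorescence polarization displacement of a fluorescently tagged hERG ligand used membranes from cells stably expressing hERG. Compounds were tested up to 60 μM.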

[13] = target: Sodium/potassium-transporting ATPase subunit alpha-4 (Rattus norvegicus) (UniProt Q64541); test: Inhibition of Na+/K+-ATPase alpha4 in Long Evans rat cauda epididymis sperm assessed as reduction in sperm motility at 10^-8 M preincubated for 1 hr followed by compound washout measured up to 2 hrs by SYTO staining based microscopic method
Procedure, shortened: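 Rat cauda epididymal sperm in modified Tyrode's medium were treated with or without compound. Motility was measured by SYTO 21/CASA before and after three washes in modified Tyrode's medium, at times up to 2 h. Values are mean ± SEM of three determinations.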

[14] = target: T1, Voltage-gated inwardly rectifying potassium channel KCNH2; test: Displacement of Tracer Red from human ERG expressed in cell membranes by fluorescence polarization assay
Procedure, shortened: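 Competitive fluorescence polarization binding assay using membranes from cells stably expressing hERG, measuring displacement of a fluorescently tagged hERG ligand. Test compounds were run at concentrations up to 60 μM.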

For C[C@]12C[C@@H](O)[C@H]3[C@@H](CC[C@]4(O)C[C@@H](O)C[C@@H](O)[C@]34CO)[C@@]1(O)CC[C@@H]2c1cn(Cc2ccc(Cl)cc2)nn1, the IC50 [1] was 32 to 43 nM.
Work on C[C@@H]1O[C@@H](O[C@H]2C[C@@H](O)[C@]3(CO)[C@H]4[C@H](O)C[C@]5(C)[C@@H](C(O)c6cn(Cc7ccc(F)cc7)nn6)CC[C@]5(O)[C@@H]4CC[C@]3(O)C2)[C@H](O)[C@H](O)[C@H]1O (mixture of isomers) yielded an IC50 [1] of 13 to 44 nM.
With COCO[C@@H]1[C@H]2OC(C)(C)O[C@H]2[C@H](O[C@H]2C[C@H]3OC(C)(C)OC[C@]34[C@@H]3[C@@H](CC[C@]4(O)C2)[C@@]2(O)CC[C@H](C(O)CO)[C@@]2(C)C[C@H]3OCOC)O[C@H]1C (mixture of isomers) the IC50 [1] was 2100 to 3700 nM.
Compound COCO[C@H]1C[C@H]2OC(C)(C)OC[C@]23[C@@H]2[C@@H](CC[C@]3(O)C1)[C@@]1(OCOC)CC[C@H](C#N)[C@@]1(C)C[C@H]2OCOC has an IC50 [1] of 16000 to 37000 nM.
In the case of COCO[C@@H]1[C@H]2OC(C)(C)O[C@H]2[C@H](O[C@H]2C[C@H]3OC(C)(C)OC[C@]34[C@@H]3[C@@H](CC[C@]4(O)C2)[C@@]2(O)CC[C@H](CO)[C@@]2(C)C[C@H]3OCOC)O[C@H]1C, the IC50 [2] is reported as over 100000 nM, the inhibition [3] is reported as “Active” and the IC50 [4] is reported as over 100000 nM. The inhibition [5] was “Active”, the inhibition [6] was “Active” and the inhibition [7] was “Active”. For the same compound, the inhibition [8] was “Active”, the inhibition [9] was “Active” and the Activity (MCF7) was “Non-Toxic”. The IC50 [10] was over 100000 nM, the inhibition [11] was “Active” and the “inhibition (INH)” value [12] was “Not Active”. The inhibition [13] was “Active”.
C[C@@H]1O[C@@H](O[C@H]2C[C@@H](O)[C@]3(CO)[C@H]4[C@H](O)C[C@]5(C)[C@@H](C6=CC(=O)OC6)CC[C@]5(O)[C@@H]4CC[C@]3(O)C2)[C@H](O)[C@H](O)[C@H]1O [OUABAIN] was tested, and the IC50 [14] was 5800 nM.
COCO[C@@H]1[C@H]2OC(C)(C)O[C@H]2[C@H](O[C@H]2C[C@H]3OC(C)(C)OC[C@]34[C@@H]3[C@@H](CC[C@]4(O)C2)[C@@]2(O)CC[C@H](C#N)[C@@]2(C)C[C@H]3OCOC)O[C@H]1C was tested, and the IC50 [1] was 33 to 62 nM.
C#CC(O)[C@H]1CC[C@]2(OCOC)[C@@H]3CC[C@]4(O)C[C@@H](OCOC)C[C@H]5OC(C)(C)OC[C@]54[C@H]3[C@H](OCOC)C[C@]12C (mixture of isomers) showed an IC50 [1] of 10 to 60 nM.
Compound COCO[C@H]1C[C@H]2OC(C)(C)OC[C@]23[C@@H]2[C@@H](CC[C@]3(O)C1)[C@@]1(OCOC)CC[C@H](C(O)C(F)(F)F)[C@@]1(C)C[C@H]2OCOC (mixture of isomers) has an IC50 [1] of 5600 to 5900 nM.
Work on COCO[C@H]1C[C@H]2OC(C)(C)OC[C@]23[C@@H]2[C@@H](CC[C@]3(O)C1)[C@@]1(OCOC)CC[C@H](C(=O)O)[C@@]1(C)C[C@H]2OCOC yielded an IC50 [1] of 39 to 77 nM.
With COCO[C@H]1C[C@H]2OC(C)(C)OC[C@]23[C@@H]2[C@@H](CC[C@]3(O)C1)[C@@]1(OCOC)CC[C@H](/C=N/O)[C@@]1(C)C[C@H]2OCOC the IC50 [1] was 1.4 to 2.9 nM.
COCO[C@H]1C[C@H]2OC(C)(C)OC[C@]23[C@@H]2[C@@H](CC[C@]3(O)C1)[C@@]1(OCOC)CC[C@H](CO)[C@@]1(C)C[C@H]2OCOC was tested, and the IC50 [2] was over 100000 nM, the inhibition [3] was “Active” and the IC50 [4] was 6600 nM. The inhibition [5] was “Active”, the inhibition [6] was “Active” and the inhibition [7] was “Active”. For the same compound, the inhibition [8] was “Active”, the inhibition [9] was “Active” and the Activity (MCF7) was “Non-Toxic”. The IC50 [10] was over 100000 nM, the inhibition [11] was “Active” and the “inhibition (INH)” value [12] was “Not Active”. For the same compound, the inhibition [13] was “Active”.
COCO[C@H]1C[C@H]2OC(C)(C)OC[C@]23[C@@H]2[C@@H](CC[C@]3(O)C1)[C@@]1(OCOC)CC[C@H](c3cn(Cc4ccccc4)nn3)[C@@]1(C)C[C@H]2OCOC was tested, and the IC50 [1] was 5 to 6.9 nM.
For C[C@]12C[C@@H](O)[C@H]3[C@@H](CC[C@]4(O)C[C@@H](O)C[C@@H](O)[C@]34CO)[C@@]1(O)CC[C@@H]2c1cn(Cc2ccc(F)cc2)nn1, the IC50 [1] was 32 to 49 nM.
For COCO[C@@H]1[C@H]2OC(C)(C)O[C@H]2[C@H](O[C@H]2C[C@H]3OC(C)(C)OC[C@]34[C@@H]3[C@@H](CC[C@]4(O)C2)[C@@]2(O)CC[C@H](C=O)[C@@]2(C)C[C@H]3OCOC)O[C@H]1C, the IC50 [1] was 4.9 to 7.1 nM.
With COCO[C@@H]1[C@H]2OC(C)(C)O[C@H]2[C@H](O[C@H]2C[C@H]3OC(C)(C)OC[C@]34[C@@H]3[C@@H](CC[C@]4(O)C2)[C@@]2(O)CC[C@H](C(O)c4cn(Cc5ccc(F)cc5)nn4)[C@@]2(C)C[C@H]3OCOC)O[C@H]1C (mixture of isomers) the IC50 [1] was 12 to 70 nM.
COc1ccc(-c2cn(C[C@H]3CC[C@]4(O)[C@@H]5CC[C@]6(O)C[C@@H](O)C[C@@H](O)[C@]6(CO)[C@H]5[C@H](O)C[C@]34C)nn2)cc1 gave an IC50 [1] of 15000 to 39000 nM.
For C[C@@H]1O[C@@H](O[C@H]2C[C@@H](O)[C@]3(CO)[C@H]4[C@H](O)C[C@]5(C)[C@@H](C(O)c6cn(Cc7ccccc7)nn6)CC[C@]5(O)[C@@H]4CC[C@]3(O)C2)[C@H](O)[C@H](O)[C@H]1O (mixture of isomers), the IC50 [1] was 1200 to 1500 nM.
For C[C@@H]1O[C@@H](O[C@H]2C[C@H]3OC(C)(C)OC[C@]34[C@H]3[C@H](O)C[C@]5(C)[C@@H](C6=CC(=O)OC6)CC[C@]5(O)[C@@H]3CC[C@]4(O)C2)[C@@H]2OC(C)(C)O[C@@H]2[C@H]1O, the IC50 [1] was 4 to 4.3 nM.
